Shown are actives, neighbours in structure and some others; about 2.3% of the full set was active somewhere.
NPY Y2 blocker = blocks the human neuropeptide Y Y2 receptor; 140,000 tested, 0.99% active; P49146; inhibition, % at 2.7 µM; NPY-Y2 expressing cells, antagonist mode; in the data active = inhibition above about 17%
Target sequence (P49146 whole entry, looked up): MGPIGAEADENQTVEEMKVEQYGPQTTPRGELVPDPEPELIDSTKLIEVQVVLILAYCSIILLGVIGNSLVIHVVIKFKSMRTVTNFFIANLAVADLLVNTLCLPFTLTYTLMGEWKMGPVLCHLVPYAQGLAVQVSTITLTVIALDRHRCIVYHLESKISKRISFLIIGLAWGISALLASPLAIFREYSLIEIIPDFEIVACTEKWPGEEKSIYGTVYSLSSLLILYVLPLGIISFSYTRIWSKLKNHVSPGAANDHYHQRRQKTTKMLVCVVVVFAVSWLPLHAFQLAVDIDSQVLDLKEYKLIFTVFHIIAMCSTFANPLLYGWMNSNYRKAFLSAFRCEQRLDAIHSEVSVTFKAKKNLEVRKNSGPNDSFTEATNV
m-calpain inh = calpain II (pig) inhibition; purified calpain II, fluorogenic peptide substrate, 30 min; inhibition, % at 16 µM; 220,000 tested, 0.37% active;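 active = inhibition above about 50%, limit read from the data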
NPY-Y1 PAM-ag = human NPY-Y1 potentiation or agonism, primary screen. NPY-Y1 expressing cells, potentiator/agonist activation. 220,000 tested, 0.37% active. AID 1304. activation, % at 3.6 µM. P25929; in the data active = activation above about 33%, passing the limit was not always enough;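 note: cells stimulated with NPY at EC10 then isoproterenol at EC100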
NPY-Y1 antag = NPY-Y1 (human) receptor antagonism; HEK293-CNG Y1 cells, membrane potential fluorescence; NPY at EC95, then isoproterenol; inhibition, % at 3.6 µM; 200,000 tested, 1% active;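 active = inhibition above the campaign mean inhibition of all tested compounds plus 3 SD, cut at about 20% in these data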
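Assay system: HEK293 Y1/CNG channel cell line; Doses: single compound dose of 3.6 µM, 0.4% DMSO; Timing: dye 3 h, compound 60 min room temperature, stimulation 45 min; Technique: Membrane-potential fluorescent dye readout; Measure: % inhibition of NPY effect.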
NPY2 pot ag = potentiators or agonists of human neuropeptide Y receptor Y2 | AID 1359 | 220,000 tested, 0.45% active | cells expressing NPY-Y2, potentiator/agonist read-out | activation, % at 3.6 µM | P49146; in the data active = activation above about 27%;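 note: cells stimulated with NPY near EC25 plus isoproterenol at EC100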
TbHK1 inh = T. brucei hexokinase 1 inhibition; recombinant TbHK1, G6PDH-coupled NADH A340; 220,000 tested, 0.11% active; inhibition, % at 10 µM; AID 1430;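 active = inhibition of 50% or more in the single-dose primary screen; inactive = inhibition below 50%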
Large screens that a line does not name were inactive.

O=c1c2ccccc2sn1-c1cc(S(=O)(=O)N2CCOCC2)ccc1N1CCOCC1	TbHK1 inh 50
O=C(NCc1cccnc1)c1ccc2c(=O)n(CCCN3CCCC3=O)c(=S)[nH]c2c1	m-calpain inh 84.2
CCCCC(c1nnnn1C1CCCC1)N1CCN(C2CCCCC2)CC1 (configuration not stated)	NPY Y2 blocker 26, NPY-Y1 antag 37
CCOc1ccc(/C=C/[N+](=O)[O-])c2ccccc12	NPY Y2 blocker 27.4, NPY-Y1 antag 32.1
CCn1c(SCC(=O)N/N=C/c2ccc(C)o2)nnc1-c1ccc(C(C)(C)C)cc1	none
COc1ccc(CNC(=S)N2CCN(Cc3ccccc3)CC2)cc1	none (no result: NPY Y2 blocker, NPY-Y1 antag)
Cc1nc(SCC(=O)NC(C)c2ccccc2)c2oc3ccccc3c2n1 (configuration not stated)	m-calpain inh 57
CC(C)(C)c1nn(-c2ccccc2)c2[nH]c(=O)c(CNCc3ccco3)cc12	none
O=C(CCCn1c(=O)[nH]c2ccsc2c1=O)Nc1ccc(F)cc1	none (no result: NPY Y2 blocker)
O=C(OC1C2CCC1C1CN(CCc3ccccc3)CC12)c1ccccc1 (configuration not stated)	NPY Y2 blocker 41.6, NPY-Y1 antag 43.8
COc1ccc(CCNC(=O)CC2SC(N)=NC2=O)cc1OC (configuration not stated)	none (no result: NPY Y2 blocker)
CC(C)C(c1nnnn1Cc1ccco1)N1CCN(c2cccc(Cl)c2)CC1 (configuration not stated)	none
N#Cc1c(N2CCCCC2)nc(N2CCCCC2)c2c1CCN(Cc1ccccc1)C2	NPY Y2 blocker 25.2, NPY-Y1 antag 22.6
Cc1cc(C)c2nc(N3CCN(C)CC3)c(C#N)cc2c1	NPY Y2 blocker 26, NPY-Y1 antag 52
Cc1c(NC(=O)c2cc(-n3cnnc3)ccc2Cl)cccc1-c1nc2ccccc2s1	none
CCOCCCNC(=O)C(c1ccc(Cl)cc1)N1CCN(c2ccccc2)CC1 (configuration not stated)	none (no result: NPY Y2 blocker, NPY-Y1 PAM-ag, NPY-Y1 antag, NPY2 pot ag)
C=CCn1c(SCc2cc(C(C)=O)ccc2OCC)nc2ccccc2c1=O	NPY Y2 blocker 25, NPY-Y1 antag 27
Cc1c(NC(=O)c2cccs2)cccc1-c1nc2ccccc2s1	NPY-Y1 PAM-ag 46, NPY2 pot ag 27
Cn1c(NCc2ccco2)nc2c1c(=O)n(Cc1ccc(Cl)cc1)c(=O)n2C	none
COC(C(=O)Nc1cccc([N+](=O)[O-])c1)c1ccccc1 (configuration not stated)	none (no result: NPY Y2 blocker)
CCc1ccc(C(=O)COC(=O)[C@@H](NC(N)=O)[C@@H](C)CC)cc1	none (no result: NPY Y2 blocker)
COc1ccc(NC(=O)c2csc(Cc3ccc(Cl)cc3)n2)cc1	none (no result: NPY Y2 blocker)
COc1ccccc1C(=O)Nc1onc(C)c1C#N	none (no result: NPY Y2 blocker)
COc1ccc(Cn2c(=O)c3c(nc(NCCO)n3C)n(C)c2=O)cc1	none
O=C1c2cccc3cccc(c23)C(=O)N1CCN1CCN(C(=S)Nc2ccccc2)CC1	none
COC(=O)c1c(NC(=O)C2CC2)sc(C(=O)Nc2ccccc2)c1C	none (no result: NPY Y2 blocker)
COc1cc(OC)cc(C(=O)OCC(=O)NCc2ccc3c(c2)OCO3)c1	none (no result: NPY Y2 blocker)
COC(=O)c1ccc(CSc2nc3c(c(=O)n2-c2ccccc2)SCC3)o1	none
COc1cccc(OC)c1OCCNC(C)(C)C	none
CCn1nc(NS(=O)(=O)c2ccccc2)c2cc3cccc(C)c3nc21	none
C(=C\c1ccccc1)/CSc1nnc(-c2ccccn2)n1Cc1ccco1	NPY Y2 blocker 19.8, NPY-Y1 antag 21.4
CCOc1cc(CNc2ccc(O)cc2)cc(Br)c1OCc1ccccc1F	m-calpain inh 73
CC(C)CNC(C(=O)Nc1ccc([N+](=O)[O-])cc1Br)c1ccccc1 (configuration not stated)	none
CN(C)c1ccc(/C=C/c2ccc3c4ccccc4ccc3[n+]2-c2ccccc2)cc1	NPY2 pot ag 58.0 (no result: NPY Y2 blocker)
COc1ccc(N2CCN(c3nc(NC(C)(C)C)nc(N4CCCCC4)n3)CC2)cc1	m-calpain inh 64.7
C=CCSc1nc2sc3c(c2c(=O)[nH]1)CCC3	none (no result: NPY Y2 blocker)
COC(=O)c1c(NC(=O)CSc2nnc(C)c(=O)[nH]2)sc(C)c1C	none (no result: NPY Y2 blocker)
CCC(=O)N1CCc2cc(S(=O)(=O)N3CCc4ccccc4C3)ccc21	m-calpain inh 54.4
Cc1nc2c3cc(F)ccc3n(Cc3ccc(F)cc3)c2s1	NPY Y2 blocker 17.6, NPY-Y1 antag 27.3
Cc1ccc(NC(=O)Cc2cc(C(=O)O)c3ccccc3n2)c(C)c1	NPY-Y1 PAM-ag 77.7, NPY2 pot ag 79.7 (no result: NPY Y2 blocker)
Cc1cc(Nc2ccc3c(c2)OCCO3)c2cccc(C)c2n1	none
CCCCn1c(-c2csc(CC)c2)n[nH]c1=S	none
CN1CCN(C2=CC3=CC(=C(C#N)C#N)CCC3CC2)CC1 (configuration not stated)	none (no result: NPY Y2 blocker)
CC(C)C(c1nnnn1C(C)(C)C)N1CCN(c2cccc(Cl)c2)CC1 (configuration not stated)	NPY Y2 blocker 22.3, NPY-Y1 antag 47.7
CC1(C)CC(=O)c2cc(OCC(=O)O)ccc2O1	none
Cc1ccc(NC(C)C(=O)N/N=C/c2c[nH]c3ccccc23)cc1 (configuration not stated)	none
Cc1ccccc1OCC(=O)Nc1ccccc1CO	none
CC(C)Sc1nc2c([nH]c3ccccc32)c(=O)n1C	m-calpain inh 81.9 (no result: NPY Y2 blocker)
CC(C)[C@H](NC(=O)[C@H](CCCN=C(N)N)NC(=O)NC(Cc1ccccc1)C(=O)O)C(=O)NC(C=O)CCCN=C(N)N (some centres not stated)	m-calpain inh 51
N#Cc1c(Oc2ccc3ccccc3c2)sc(C(=O)c2ccccc2)c1N	none
COC(=O)CSc1nnc(-c2ccc(S(=O)(=O)N3CCCCC3)cc2)o1	NPY-Y1 PAM-ag 63.4, NPY2 pot ag 42.3
O=C(NCc1ccccc1Cl)c1ccc2c(=O)n(CCCN3CCCC3=O)c(=S)[nH]c2c1	none
CCN(CC)C(=O)c1cc2c(=O)oc3ccccc3c2s1	NPY-Y1 PAM-ag 68.7, NPY2 pot ag 57.9
CN1CCN(c2ccccc2NC(=O)c2ccc(N3CCCC3)c([N+](=O)[O-])c2)CC1	none (no result: NPY Y2 blocker)
Cc1ccc(NC(=O)c2cc(N3C(=O)C4CCCCC4C3=O)ccc2N2CCOCC2)cc1 (configuration not stated)	m-calpain inh 68 (no result: NPY Y2 blocker)
Cc1c(O)ccc(C(=O)CN2C(=O)c3ccccc3C2=O)c1O	m-calpain inh 78.3
COC(=O)c1ccc(OC(=O)C23CCC(C)(C(=O)O2)C3(C)C)cc1 (configuration not stated)	none (no result: NPY Y2 blocker)
Cc1ccc(N=C2S/C(=C\c3cn(CC(=O)O)c4ccccc34)C(=O)N2C)cc1	none
O=C(Nc1cc(Cl)cc(Cl)c1)c1ccc(Cn2c(=O)[nH]c3ccsc3c2=O)cc1	NPY-Y1 PAM-ag 46.4
O=C(c1ccc2c(c1)OCO2)N(Cc1ccco1)C1(C(=O)NC2CCCCC2)CCCCC1	NPY Y2 blocker 27.9, NPY-Y1 antag 51.4
N#Cc1c(NC(=O)c2ccccc2)sc2c1CCC2	none
COC(=O)c1ccsc1NC(=O)CN1CCN(Cc2ccc3c(c2)OCO3)CC1	none

Source: PubChem (several laboratories)
